For 88 compounds, inhibition results are on record in PubChem BioAssay AID624466 (The Scripps Research Institute Molecular Screening Center, 2012).

The structures appear in SMILES notation. Hit rate of the full screen: of about 360,000 compounds, about 5,400 (1.5%) were called active.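 Rule for the calls: active = inhibition above a per-plate cutoff, the mean inhibition of test compounds on that plate plus 3 SD (cut at about 49% in these data); inactive = the rest.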 The entries come from a sample that favours actives as a whole.

Chain of Trace amine-associated receptor 1 (Homo sapiens) (Q96RJ0 whole entry, looked up): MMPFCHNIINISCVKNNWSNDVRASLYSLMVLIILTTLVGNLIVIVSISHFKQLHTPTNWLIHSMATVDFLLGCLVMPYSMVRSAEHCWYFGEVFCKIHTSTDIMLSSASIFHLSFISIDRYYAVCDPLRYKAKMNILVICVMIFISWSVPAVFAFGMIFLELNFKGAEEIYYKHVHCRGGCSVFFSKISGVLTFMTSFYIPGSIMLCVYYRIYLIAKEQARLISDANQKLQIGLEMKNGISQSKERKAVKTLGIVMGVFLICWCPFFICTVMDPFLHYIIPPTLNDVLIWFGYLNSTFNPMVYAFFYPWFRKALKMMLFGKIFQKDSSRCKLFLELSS

The assay concerns the target Trace amine-associated receptor 1 (Homo sapiens) (UniProt Q96RJ0). Put plainly: blockers of beta-PEA-driven TAAR1 calcium signal – Fluo-8 calcium fluorescence, CHO RD-HGA16 cells, primary screen (AID 624466).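 Note: 0% = DMSO plus EC80 beta-PEA response and 100% = DMSO alone without agonist.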 To be noted: CHO RD-HGA16 TAAR1, Fluo-8 calcium fluorescence, antagonist; at 3 µM; active compounds read high. The method in brief:
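System: RD-HGA16 CHO cells with stable hTAAR1 and Gα16 | Probe or stimulus: EC80 β-phenethylamine stimulus | Dosing: 3 µM, single point | Times: Dye loading 75 min at 37 °C, then 30 min room temperature | Measured by: Fluo-8 calcium-sensitive fluorescence | Read-out basis: % inhibition of agonist calcium response | Replicates: n of 1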
Take `O=C(NCCN1CCOCC1)C1CCN(S(=O)(=O)c2ccccc2)CC1`: the inhibition was 1.73% (inactive).
On to `COC(=O)[C@@]1(Cc2ccc(F)cc2)[C@H]2c3cc(C(=O)N4CCCC4)n(Cc4ccc(OC(F)(F)F)cc4)c3C[C@H]2CN1C(=O)c1ccccc1`, for which the inhibition was -23% (inactive).
On to `COc1cccc(CCNC(=O)COc2cccc3c2OC(C)(C)C3)c1`, for which the inhibition was 3.3% (inactive).
`COc1cccc(NC(=O)N(C)C[C@@H]2OCc3cn(nn3)CCCC(=O)N([C@@H](C)CO)C[C@H]2C)c1`: the inhibition was -3.32% (inactive).
For `Cc1ccc(NC(=O)COc2coc(CN3CCc4ccccc4C3)cc2=O)cc1Cl` the value was -6.95% (inactive).
For the compound `CCOC(=O)c1cc(-c2ccc(Cl)s2)nc2c1c(C)nn2C`, the inhibition is 1.4% (inactive).
`CCOc1cc(/C=N/NC(=O)c2cc(-c3ccccc3)nc3ccccc23)ccc1O`: the inhibition is 51.5% (active).
`Fc1ccc(/C=N/Nc2nc(-c3cccnc3)nc3ccccc23)cc1`: the inhibition is 55.8% (active).
For the compound `Cc1nn(-c2ccccc2)c(C)c1NC(=O)COC(=O)c1cc(Cl)ccc1O`, the inhibition is 68.3% (active).
`Cc1cc2c(cc1S(=O)(=O)CCC(=O)NCc1ccccc1)OCC(=O)N2`: the inhibition is 8.55% (inactive).
The result for `COc1ccc(OC)c2[nH]c(=O)c(CCNC(=O)C(C)(C)C)cc12` reads -17% (inactive).
As to `O=C(Nc1cccc(NC(=O)c2ccc(Br)cc2)c1)c1ccccc1`, the inhibition is 66% (active).
For `COc1cccc(CNC(=O)[C@H]2CCCN2C(=O)[C@H]2CCCN2C(=O)c2ccc(F)cc2)c1` the value was -14.1% (inactive); for `O=C(c1ccccc1)c1ccc(OC(=O)N2CCCC2)cc1`, 0.6% (inactive); for `COC(=O)C[C@@H]1C=C[C@@H](NC(=O)c2cccnc2)[C@@H](CO)O1`, -15.9% (inactive).
The result for `Cc1ccc(C)c(NS(=O)(=O)c2c(C)[nH]c(C)c2C(=O)N2CCCCC2)c1` reads -30.8% (inactive); that for `Cc1cccc(N(C)C(=O)CN2C(=O)COc3ccc(S(=O)(=O)N4CCCCCC4)cc32)c1`, 28.5% (inactive); that for `Fc1ccc(Cn2nnnc2C(c2cccs2)N2CCCCCC2)cc1` (stereo not drawn), 50% (active).
For `NS(=O)(=O)c1ccc(CCNC(=O)c2ccc(Cl)c(S(=O)(=O)N3CCCCCC3)c2)cc1`, the inhibition is 48.9% (active).
As to `COc1cc(C(=O)OC(C)C(=O)NCC2CCCCC2)cc(NC(=O)c2ccco2)c1OC` (stereo not drawn), the inhibition was -4.96% (inactive).
For `CC1(C(=O)NCc2ccccc2)CN(S(C)(=O)=O)CC(=O)N1CC(F)(F)F` (stereo not drawn) the value was -8.96% (inactive).
As for `O=C(CN1CCN(c2ccc(O)cc2)CC1)NC1CCCc2ccccc21` (stereo not drawn), the inhibition is -0.58% (inactive).
With `Cc1ccc(CNC(=O)c2ccccc2CCc2ccccc2)cc1`, the inhibition was 49.7% (active).
For `Cn1c(C(=O)N2CCC(C(N)=O)CC2)cc2c(=O)n(C)c3ccccc3c21` the value was -11.2% (inactive); for `NC(=O)C1=C[C@@H](c2csc3ccccc23)C[C@@H](OCc2ccc(CO)cc2)O1`, 17.2% (inactive); for `Cc1ccccc1NC(=O)Cc1nc(COC(=O)CNC(=O)c2ccc(Cl)cc2Cl)cs1`, -26.5% (inactive).
Turning to `COc1ccc(C(=O)OCC(=O)c2ccc(C)c(S(=O)(=O)N3CCOCC3)c2)cc1OC`, the inhibition is 47.7% (inactive).
For the compound `CCOc1ccc(S(=O)(=O)NCCC(=O)NNC(=O)c2ccc(F)cc2)cc1`, the inhibition is -12% (inactive).
For `O=S1(=O)c2ccc(Br)cc2-n2nncc2CN1Cc1cccc(Cl)c1`, the inhibition is 3.33% (inactive).
For the compound `O=C(Cc1ccccc1)Nc1cccc(C(=O)N/N=C/c2ccco2)c1`, the inhibition was 7.95% (inactive).
Take `CNC(=O)c1ccsc1NC(=O)c1ccc(S(=O)(=O)N2CCc3ccccc32)cc1`: the inhibition was 62.9% (active).
Consider `Cc1cc(Br)cn2c(Cc3ccccc3C(F)(F)F)c(-c3ccc(C#N)cc3)nc12`, for which the inhibition is 3.16% (inactive).
The result for `COC(=O)C1=C(C)N(Cc2cccc(C(F)(F)F)c2)C(=NCc2cccc(C(F)(F)F)c2)NC1c1ccccc1C(F)(F)F` (stereo not drawn) reads -30.9% (inactive); that for `O=C(CCCCCn1c(=S)[nH]c2cc3c(cc2c1=O)OCO3)N1CCN(c2ccc(F)cc2)CC1`, 11.1% (inactive).
Take `COC(=O)[C@H](CC(C)C)NS(=O)(=O)c1c(F)cccc1F`: the inhibition was -8.02% (inactive).
For the compound `CCCNC(=O)c1cc2c(c(-c3cccc(-c4ccc(C#N)cc4)c3)n1)[C@@H](CCO)N(C(=O)CC)C2`, the inhibition was -3.02% (inactive).
In the case of `O=C(CCN1CCN(c2ccccc2)CC1)NNC(=S)Nc1ccccc1`, the inhibition was -13.7% (inactive).
With `c1ccc(C2CNCc3c2ccc2ccccc32)cc1` (stereo not drawn), the inhibition was 81.3% (active).
As for `COc1ccc(SSc2ccc(OC)cc2C(=O)O)c(C(=O)O)c1`, the inhibition is -9.02% (inactive).
For the compound `CCOc1cccc(OCCCOc2cccc3cccnc23)c1`, the inhibition is -11% (inactive).
For the compound `O=C(NCc1ccccc1)[C@H]1CCCN1C(=O)[C@H]1CCCN1C(=O)c1cc(F)cc(F)c1`, the inhibition is -9.09% (inactive).
For `COc1cccc(N2CCN(C(=O)C3CCCN(S(=O)(=O)c4cnc[nH]4)C3)CC2)c1` (stereo not drawn), the inhibition is -6.44% (inactive).
For `COC(=O)c1ccc2nc(-c3ccccc3)c(Cc3ccc(OC)cc3C)n2c1`, the inhibition is 3.43% (inactive).
Consider `c1ccc(CSCCc2ccncc2)cc1`, for which the inhibition was 5.41% (inactive).
As for `CC1CCN(C(=O)c2ncn3c2C(=O)N[C@@H](C)C3)CC1`, the inhibition was -2.44% (inactive).
On to `Cc1cccc(NC(=O)CN2CCN(CC(=O)NCC3(N4CCCCC4)CCCCC3)CC2)c1C`, for which the inhibition is -28.3% (inactive).
On to `CCc1nc2oc3ccccc3c(=O)c2c(=O)n1Cc1ccc(OC)cc1`, for which the inhibition is 3.24% (inactive).
For the compound `O=C(NCCN1CCOCC1)c1ccccc1N1C(=O)[C@@H]2Cc3c([nH]c4ccccc34)C(c3cccc(Cl)c3)N2C1=O` (stereo partly drawn), the inhibition is 68.8% (active).
Take `O=C(NC1CC1)C1=C[C@H](c2c[nH]c3ccccc23)C[C@H](OCc2ccc(CO)cc2)O1`: the inhibition is -9.17% (inactive).
On to `O=C(NCc1ccccc1)[C@H]1CCCN1C(=O)[C@H]1CCCN1C(=O)N1CCOCC1`, for which the inhibition is 15.4% (inactive).
Consider `CCOC(=O)C(Cc1ccc(N)cc1)N1C(=O)c2ccccc2C1=O` (stereo not drawn), for which the inhibition was 10.7% (inactive).
Consider `CC(C)Nc1ncnc2c1nnn2Cc1ccccc1`, for which the inhibition is -8.98% (inactive).
Regarding `Cc1cccc(NC(=O)C2CCN(S(=O)(=O)c3cccc4cccnc34)CC2)c1`, the inhibition was 32.8% (inactive).
In the case of `COc1ccc(NS(=O)(=O)c2ccc(C(=O)Nc3c(C)n(C)n(-c4ccccc4)c3=O)cc2)cc1`, the inhibition was -27.9% (inactive).
`O=C(c1ccc(Cl)cc1)n1cnc2ccccc21`: the inhibition was -8.66% (inactive).
`CCN(CC(=O)NCc1ccco1)S(=O)(=O)c1ccc(F)cc1`: the inhibition is -11.9% (inactive).
The result for `O=C(COC(=O)Cn1cnc2ccccc2c1=O)NCC12CC3CC(CC(C3)C1)C2` reads -9.23% (inactive); that for `CCCCc1c(-c2ccc(Br)cc2)ncn1CCc1ccccc1OC`, 28.2% (inactive).
For `O=C(Cn1c(N2CCN(C/C=C/c3ccccc3)CC2)nc2ccccc21)c1ccccc1` the value was 10.7% (inactive); for `CCN(CC)c1ccc(NC(=O)c2ccc(Cl)nc2)cc1`, 6.5% (inactive).
For the compound `CC1(C)C(=O)Nc2ccccc2N1C(=O)COC(=O)Cn1cnc2ccccc2c1=O`, the inhibition is 12.5% (inactive).
In the case of `COC(=O)[C@@]12C[C@@H](CC(=O)NCc3cccc(C(F)(F)F)c3)C(=O)N(Cc3ccco3)C1=CCC(C)(C)C2`, the inhibition was -43.8% (inactive).
The result for `CCCc1c(-c2ccccc2F)ncn1Cc1ccccc1OC` reads -7.18% (inactive); that for `CCCCc1nc(NCc2ccccc2)c(C#N)c2c1CCCC2`, -12.6% (inactive).
As to `COc1ccccc1N1CCN(C(=O)c2cn(-c3ccccc3)nc2-c2cccnc2)CC1`, the inhibition is 22.2% (inactive).
In the case of `Cc1nn2c(NCCN(C)C)c3c(nc2c1-c1ccccc1)CCC3`, the inhibition is -32.4% (inactive).
For the compound `Cc1cc(Nc2ccc(Br)cc2F)n2ncnc2n1`, the inhibition is -22.8% (inactive).
Regarding `O=[N+]([O-])c1ccc(N=NNc2ccc([N+](=O)[O-])cc2)cc1`, the inhibition was -6.71% (inactive).
For `O=C(Nc1cccc(NC(=O)N2CCN(c3ccccc3)CC2)c1)N1CCN(c2ccccc2)CC1` the value was 53.4% (active); for `Cc1ccc(-c2nc3c(C)cc(Br)cn3c2Cc2ccccc2)cc1`, -21.5% (inactive).
`CCN(CC(=O)Nc1ccc2c(c1)OCO2)S(=O)(=O)c1ccccc1`: the inhibition is 7.44% (inactive).
Consider `Cc1ccc(C)c(CN2CCC(CNC(=O)C3CCCN(c4ncnc5c4nc4n5CCCCC4)C3)CC2)c1` (stereo not drawn), for which the inhibition is -10.2% (inactive).
The result for `COc1ccccc1N1CC(C(=O)NCCN2C(=O)S/C(=C\c3cccnc3)C2=O)CC1=O` (stereo not drawn) reads -4.74% (inactive).
As to `CCc1ccc2c(c1)NC(=O)C2(C)Cc1ccc(OC(F)(F)F)cc1` (stereo not drawn), the inhibition was 55.2% (active).
`C=CCN1C(=O)C2(OCCCO2)c2cccc(Cl)c21`: the inhibition was 3.13% (inactive).
`COc1cc(C(C(=O)NC2CCCC2)N(Cc2ccccc2)C(=O)c2snc(C(N)=O)c2N)ccc1O` (stereo not drawn): the inhibition was 23.1% (inactive).
Consider `O=C(CSc1nnc(-c2ccco2)o1)NCC(=O)c1ccccc1`, for which the inhibition is -36% (inactive).
The result for `Cc1ccc(-n2c(C)cc(/C=N\NC(=O)CC(=O)NC(C)C)c2C)cc1` reads 97.7% (active).
Consider `COCCNC(=O)c1cc2c(Br)ccc(Br)c2nc1N`, for which the inhibition is -4.31% (inactive).
`COc1cc(OC)c(-n2cc(-c3ccc(Cl)cc3)[nH]c2=O)cc1Cl`: the inhibition is 85.5% (active).
As to `Cn1c(C(=O)NCCc2ccsc2)cc2c(=O)n(C)c3ccccc3c21`, the inhibition was 57.4% (active).
With `COc1ccc(CN(CC(=O)NC2CCCC2)C(=O)CCC(=O)Nc2cc(C)on2)cc1`, the inhibition was -2.7% (inactive).
As to `CN(C)S(=O)(=O)N1CCC(Oc2cccc(C(=O)NCCCC3CCCC3)c2)CC1`, the inhibition is 61.1% (active).
For `COc1ccc(OCCNC(=O)c2cc(C3CC3)nc3c2cnn3C(C)C)cc1`, the inhibition was 48.8% (active).
For `CC/C(=N/Nc1ccccc1)c1cnnc(SC)n1`, the inhibition was 74.9% (active).
Regarding `COc1ccccc1OCCNC(=O)C(CCSC)NC(=O)COc1ccccc1` (stereo not drawn), the inhibition was -26.3% (inactive).
As to `CCCN1C(=O)c2[nH]nc(-c3ccccc3)c2C1c1ccccc1` (stereo not drawn), the inhibition is -18.5% (inactive).
For `Cc1ccc([C@@H]2CC=C(C(=O)O)[C@H](c3cccc(Cl)c3)N2S(=O)(=O)c2ccc(C)cc2)cc1` the value was 29.7% (inactive).

The inhibition is the change of the read-out against control, counted positive when it falls.
